Test results taken from ChEMBL document CHEMBL4513216, “Probing the Open Global Health Chemical Diversity Library for Multistage-Active Starting Points for Next-Generation Antimalarials” (ACS Infect Dis, 2020).

Test: Toxicity liver stage against HepG2, at 10uM
Format: cell-based
Set-up: test concentration 10 uM, cell line HepG2-A16-CD81EGFP
Conditions: human, HepG2-A16-CD81EGFP cells; read-out: INHIBITION
Method in brief: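 Uninfected HepG2-A16-CD81EGFP cells, 3 × 10^3 per well, 1536-well, plated on prespotted compound at 10 μM final, parasite-free screening media added to match infected plates; puromycin 10 μM positive, DMSO 0.5% negative; run in parallel with 48 h PbLuc assay at 37 °C, 5% CO2; viability by CellTiter-Glo luminescence, normalized to controls.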

| SMILES | cytotoxicity at 10 µM [%] |
| --- | --- |
| CC(C)c1nnc(NC(=O)CCC(=O)NCC2CCCO2)s1 (centres undefined) | -9.58 |
| CN1CCOC[C@H]1c1nc(-c2ccncc2)c[nH]1 | 2.23 |
| Cc1ccc(S(=O)(=O)NC[C@H]2OC[C@@H](NCc3cccs3)[C@@H]2O)cc1 | -3.24 |
| Cc1ccn2c(=O)cc(CSCC(=O)Nc3nnc(C(C)C)s3)nc2c1 | -8.93 |
| CCc1ccccc1NCc1nc2[nH]c(C)c(C)c(=O)n2n1 | 7.98 |
| COC(=O)CSc1nnc(CCNC(=O)OC(C)(C)C)o1 | 4.34 |
| COc1ccc2c3c1CN(C(C)=O)CC3=CC(C)(C)CO2 | 10.1 |
| COC1CN(C(=O)OCC(C)C)CCC(=O)N(C)c2ccccc21 (centres undefined) | -0.321 |
| Cc1cccc2c1ccn2CC(=O)NC[C@@H]1CCCN2CCCC[C@H]12 | 3.14 |
| O=C(Nc1cccnc1-n1cc(Cl)cn1)C1CCCCC1 | -39 |
| Cc1nn(C)c(C)c1C1SCC(=O)Nc2c1c(O)nn2C(C)C (centres undefined) | -6.82 |
| COc1ccc(-c2n[nH]c(C)c2CC(=O)NCC2CCOCC2)cc1 | -4.28 |
| CSc1ccc(C2SCC(=O)Nc3c2c(=O)[nH]n3C2CCOCC2)cc1 (centres undefined) | -14.9 |
| O=C(Nc1ccc(Br)cc1F)c1ccc(N2CCOCC2)nn1 | 22.4 |
| Cc1ccccc1-c1csc2c(=O)[nH]c(N3CCCC(C(=O)O)C3)nc12 (centres undefined) | -3.16 |
| Cn1cnc(S(=O)(=O)NCC(C)(O)c2ccc3c(c2)OCO3)c1 (centres undefined) | -4.44 |
| COCC(=O)N1CC[C@H]2[C@H]1CCN2CC(C)C | 1.18 |
| CCN1CC2(CC1=O)CN(C(=O)C(C)C)CCN(S(=O)(=O)CC)C2 (centres undefined) | 16 |
| Cc1nc(Nc2ccc(Cl)cn2)sc1C(=O)NCCCN1CCCCC1 | 1.66 |
| O=c1[nH]c2c(c(=O)n1C1CCCCC1)CCC2NCc1ccccc1 (centres undefined) | -5.43 |
| CC(C)n1c(=O)c2sccc2n(CC(=O)Nc2ccccc2)c1=O | 8.02 |
| CCc1noc(C2CCCCN2C(=O)c2cc(C)n(C)n2)n1 (centres undefined) | 11.2 |

| SMILES | cytotoxicity at 10 µM [%] |
| --- | --- |
| Nc1nccc(C2CCCCN2Cc2cccc(F)c2)n1 (centres undefined) | -4 |
| Cn1cc(CN2CCc3nc(-c4ccccn4)nc(O)c3C2)cn1 | -3.81 |
| Cc1nc(Nc2nccs2)cc(C2CCCN2C2CCOCC2)n1 (centres undefined) | -7.08 |
| COCC(C)N1CCN(CCc2ccc3c(c2)CCO3)CC1 (centres undefined) | 4.16 |
| Clc1ccc2c(c1)C=C(CNC1CCc3ncnn3C1)CO2 (centres undefined) | -1.19 |
| COCCNc1nnc(S(=O)(=O)CCC(C)(C)C#N)s1 | 10.7 |
| CCN(CC)CC(=O)N1CCN(CCc2ccncc2)CC1 | -44.7 |
| CCOc1ncccc1NC(=O)N1CCOCC1C (centres undefined) | 10.3 |
| CN(C)c1ccc(C(=O)NCc2cccnc2-n2cncn2)cc1F | 2.84 |
| CNS(=O)(=O)c1cccc(C(C)NCc2cccc(C)c2C)c1 (centres undefined) | 9.44 |
| CC(C)CNC(=O)c1cc(Br)c2c(c1)OCCO2 | 6.7 |
| O=C(NCc1ccccc1CN1CCC(O)CC1)Nc1ccccn1 | 8.52 |
| COCCN(Cc1ccc(F)cc1Cl)C(=O)c1ccccn1 | 11.8 |
| Cn1ncnc1CNc1ccc2c(c1)N(C(=O)OC(C)(C)C)CCC2 | 6.37 |
| Cc1ccoc1C(=O)NCCOc1ncc(Cl)cc1Cl | 3.02 |
| CCSCc1cccc(NC2CCN(C)C2=O)c1 (centres undefined) | 1.18 |
| CCCN(Cc1ccc(C#N)cc1)Cc1nnsc1Cl | -58.4 |
| CCCc1nc(CNc2cc(CS(C)(=O)=O)ccc2Cl)no1 | -2.07 |
| CC(C)Nc1cccc(CNC(=O)N2CCC[C@@H]2CO)c1 | 1.96 |
| Cc1cscc1C(=O)Nc1cc(CSCCO)ccn1 | -25.5 |
| CC(C)c1ccc(CNC(C)c2ccc(S(=O)(=O)N(C)C)cc2)cc1 (centres undefined) | 32.6 |
| Cc1csc(C(C#N)C(=O)NCc2ccccc2)n1 (centres undefined) | 4.02 |

| SMILES | cytotoxicity at 10 µM [%] |
| --- | --- |
| CS(=O)(=O)c1ccc(C(=O)NCc2nc3cc(F)ccc3[nH]2)cc1 | -3.34 |
| CC(C)CSCCCNC(=O)C1CCC1 | -4.47 |
| CC(=O)N(C)Cc1ccccc1NC(=O)N(C)CCc1cccs1 | -10.4 |
| COCC(C)N(C)C(=O)NC1CCN(c2ncccn2)CC1 (centres undefined) | -12.5 |
| CS(=O)(=O)Cc1nc(CN2CCC(C(F)(F)F)CC2)cs1 | -10.9 |
| CC(C)(C)OC(=O)N1CCCc2ccc(NCc3ncc[nH]3)cc21 | -5.99 |
| CN(CCc1cccs1)C1CCCN(Cc2noc(C3CC3)n2)C1 (centres undefined) | -12.5 |
| Cn1ccnc1C(=O)NC[C@H]1OC[C@@H]2CCN(S(C)(=O)=O)C[C@@H]21 | -101 |
| CCS(=O)(=O)N1CCCn2nnc(CNC(C)=O)c2C1 | -113 |
| O=C(CC1CC1)N1CCC2(CCCN(c3ncccn3)C2)CC1 | -71 |
| C=C(C)COc1cccc(C(=O)N2CCC3(CCOCC3)CC2)c1 | -47.1 |
| Cc1cc(NC(=O)CNCc2csc(-c3cnccn3)n2)ccc1Cl | -3.52 |
| Cc1cc(N2CCN(C(=O)Cc3ccc4c(c3)OCO4)CC2)cc(C)n1 | -18 |
| c1csc(CN2CCCN(c3ccc(Cn4ccnc4)cn3)CC2)c1 | -18.2 |
| Cc1n[nH]c(C)c1CCC(=O)NCC1COc2ccccc2C1 (centres undefined) | -40.2 |
| CC(C)(C)c1oc(C(N)=O)cc1CN1CCCCC(N)C1 (centres undefined) | 5.94 |
| Cc1ncsc1C(=O)NCc1cccnc1N(C)CCc1ccccn1 | -14.5 |
| CC(=O)c1ccc(CN2CC(Oc3ccccc3C)C2)cc1 | -4.73 |
| COc1ccc(F)c(CN2CCCC(O)(CNCc3ccon3)C2=O)c1 (centres undefined) | 53.6 |
| CN1CCN(C(=O)NCCc2ccc(F)cc2)[C@H]2CS(=O)(=O)C[C@H]21 | 10.8 |
| CCN1CC2(CCN(C(=O)C(C)Oc3ccc(F)cc3F)CC2)OC1=O (centres undefined) | -1.98 |
| O=C1NCCN2CCN(Cc3ccc(Cl)c(Cl)c3)CC12 (centres undefined) | -4.92 |

| SMILES | cytotoxicity at 10 µM [%] |
| --- | --- |
| Nc1nccc(N2CCNC(C(=O)NCc3ccccn3)C2)n1 (centres undefined) | -48.5 |
| Cc1cc(F)ccc1S(=O)(=O)N1C[C@@H](C)[C@@](C)(O)C1 | -7.25 |
| O=c1cc(C2CCNCC2)nc(Cc2cccc(Cl)c2)[nH]1 | -0.869 |
| O=C(C1CC1)N1CCc2c(ncnc2NCCc2nc3c(s2)CCC3)C1 | -1.05 |
| CN(C)C(=O)c1ccc2c(c1)nc(N1CC[C@H](O)C1)n2C | -18.8 |
| CCCN1CCC(N2CCC(Cn3cc(C4CC4)nn3)CC2)CC1 | -1.98 |
| O=C(c1cnc(-c2cccnc2)nc1)N1CCSCC1 | 0.431 |
| O=C(Nc1ccc(I)cc1C(=O)NCCN1CCOCC1)c1ccco1 | 0.512 |
| CC(=O)Nc1ccc(CNC(=O)CNCc2snnc2C)cc1 | 8.43 |
| CCn1ccnc1CN(C)c1cc(C2CC2)ncn1 | -47.9 |
| CN(Cc1nc(Cc2ccccc2F)no1)CC1Cc2ccccc2O1 (centres undefined) | -5.19 |
| Cc1nc(N2CCC(C(O)c3nccn3C)CC2)c2c(C)noc2n1 (centres undefined) | 7.54 |
| CCc1ccc(NC(=O)CCN2CC(n3nc(C)cc3C)C2)cc1 | -8.03 |
| O=C(NCC(F)F)c1ccc(S(=O)(=O)NCCc2ccncc2)cc1 | -7.88 |
| C=C(C)COc1cccc(CNCCc2nc(N)cc(O)n2)c1 | -47.1 |
| CCC(O)Cn1cc(C2=CCN(Cc3cc(O)nc(C)n3)CC2)cn1 (centres undefined) | -9.2 |
| CC(C)CN1CCc2[nH]cnc2C12CCN(C(=O)c1cnn(C)c1)CC2 | -4.68 |
| CCNc1ncc(C(=O)NCCc2csc(CSC)n2)cn1 | -5.63 |
| CCn1c(C2CCNCC2)nn(CCCc2ccccc2)c1=O | 1.4 |
| CCCN1CCN(C(=O)c2cnccn2)[C@H]2CS(=O)(=O)C[C@H]21 | -19.8 |
| COCc1cc(O)nc(C2CCCN(Cc3cc(OC)ccc3F)C2)n1 (centres undefined) | 4.42 |
| Cc1ccc(CCC(=O)N2CCC(Nc3cccnn3)CC2)cc1 | -5.36 |

| SMILES | cytotoxicity at 10 µM [%] |
| --- | --- |
| COCCN1CCC(CNC(=O)C2(c3ccc(Br)cc3)CCCC2)C1 (centres undefined) | -5.3 |
| O=C1NCCN1C1CCN(Cc2coc(-c3ccc(F)cc3)n2)CC1 | -3.52 |
| Cn1cc(CN2CCCN(C(=O)c3ccc4ccccc4n3)CC2)cn1 | -1.9 |
| Cc1noc(C)c1CCC(=O)N1CCCN(Cc2cccs2)CC1 | -3.39 |
| Cc1ccc(-c2nnc(CN3CCn4c(nnc4C4CC4)C3)o2)cc1 | -6.37 |
| COc1c(C2CCCN2Cc2nc(C3CC3)no2)c(C)nn1C (centres undefined) | -1.79 |
| COc1cc(Cl)ccc1C(=O)NCc1nncn1C | -4.35 |
| Cc1ccc(N(C)S(=O)(=O)c2cc(C(=O)O)cs2)cc1 | 0.0898 |
| CCCc1n[nH]c(C2CN(Cc3nnc(C4CC4)o3)CCO2)n1 (centres undefined) | -20.2 |
| CN(CC1CCCCC1)C(=O)c1ccc(-n2ncc(C#N)c2N)cc1 | 0.347 |
| COc1cc(CNCC(C)O)cc(Cl)c1OCc1ccc(C)cc1 (centres undefined) | -5.23 |
| c1csc(-c2noc(C3CN(Cc4ccc5c(c4)CCO5)C3)n2)c1 | -8.2 |
| CCN1CCO[C@@H]2CN(C(=O)c3ccc4[nH]ccc4c3)CC[C@@H]2C1 | -116 |
| O=C(Cc1ccsc1)N1C[C@@H]2OCCN(c3cnccn3)[C@@H]2C1 | 11.6 |
| CCCC(=O)Nc1ccc2c(c1)C1(CCOCC1)CN2CCOC | -104 |
| CO[C@H]1CCN(S(=O)(=O)c2cccnc2)[C@@H]2CN(CC3CC3)C[C@H]12 | -73.5 |
| CN(C)Cc1cnc2n1CCN(C(=O)Cc1ccc(F)cc1)CC2 | -8.96 |
| O=C(c1ccccc1)N1C[C@@H]2CCCO[C@@H]2[C@H](N2CCCC2)C1 | -2.02 |
| Cc1ccc(C(=O)N2C[C@@H]3CCCO[C@@H]3[C@H](N3CCOCC3)C2)cn1 | -3.4 |
| CN(C)C(=O)Cn1c2c(ccc1=O)CCN(Cc1cnn(C)c1)CC2 | 0.886 |
| Cc1cc(C(=O)N2C[C@@H]3C(CN(C)CCCn4cccn4)[C@@H]3C2)c(C)o1 (some centres undefined) | -55.4 |
